These results are taken from PubChem BioAssay.

Assay [1] in a line: reducers of endogenous Her2 protein level, primary screen, SKBR3 breast tumor cells, AlphaScreen, ATP viability (AID 461;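 active means Her2 level under about 52% in both replicate screens, with viability over 70% of control, limit read from the data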;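 on Her2 level: lower value means less Her2 protein in the cells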;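 on viability: percent of carrier control wells set as 100% viability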). The note with it: 18-24 h, measured here: SKBR3 viability, ATP luminescence, at 10 µM. (In general: In Alpha technology, singlet oxygen from a donor bead excites a nearby acceptor bead.)
In assay [2] the target is Receptor tyrosine-protein kinase erbB-2 (Homo sapiens) (UniProt P04626). The description is as above. The note with it: 18-24 h, at 10 µM, stronger effect = lower value.
A short description of assay [3]: SK-BR-3 cell growth inhibitors, pilot screen, 24 h, human (AID 572;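 active means viability at or below 10% of carrier control in both of two separate runs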;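 further: compound exposure lasted between 18 and 24 h rather than exactly 24 h; 100% = carrier-treated control wells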). The note with it: SK-BR-3 viability, CellTiter-Glo luminescence, at 10 µM, stronger effect = lower value.
Assay [4] is described as follows: HUVEC growth inhibition – cell-based, human, primary screen (AID 575;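 active means viability at or below 30% in both replicate assays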;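 further: 100% = median of untreated cell wells with 0.1% DMSO on each plate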). The note with it: HUVEC proliferation, CellTiter-Glo luminescence, 72 h; at 10 µM; stronger effect = lower value. A digest of the protocol: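 Assay system: primary human umbilical vein endothelial cells / Buffer or medium: endothelial basal medium with 2% FBS plus growth supplements / Compound dosing: one dose, 10 µM final, 0.1% DMSO / Timing: 72 h treatment at 37 °C / Signal: CTG luminescence / Benchmarks: 32 DMSO-only cell-control wells (high), 32 MePR drug-control wells (low) per plate / Plate: collagen-coated 384-well format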
(In general: Cellular ATP, detected with luciferase, serves as a proxy for viable cell number.)

The nature of assay [5]: growth inhibitors of H69AR lung tumor, primary screen, human, duplicate replicates (AID 580;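 active means viability at or under a set limit in both replicates, limit being median viability minus 3 SD, cut at about 48% in these data, passing the limit was not always enough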;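 further: 100% = mean luminescence of untreated wells and 0% = no signal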). The note with it: H69AR lung tumor cells viability, ATP luminescence, 72 h; at 10 µM; stronger effect = lower value.
A short description of assay [6]: reversal of MRP1-mediated doxorubicin resistance, pilot screen, H69AR cells, doxorubicin co-treatment (AID 601;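 active means viability loss from added drug above about 55%, and viability with drug at most 40%, in both replicates, limit read from the data, passing the limit was not always enough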). The note with it: CellTiter-Glo, 72 h, at 10 µM; for differential viability (reversal): stronger effect = higher value.
A short description of assay [7]: 384-well plate pilot, post-Golgi transport modulator project, inhibition of yeast transport mutant growth (AID 636; in the data active means inhibition above about 31%). The note with it: absorbance 615 nm, about 18 h, stronger effect = higher value.
Assay [8] can be described thus: growth suppression of yeast trafficking mutant, preliminary HTS, modulators of trafficking downstream of Golgi apparatus project, 1536-format plate, OD 615 nm (AID 637). The note with it: yeast transport mutant growth, absorbance 615 nm, 18 h; stronger effect = higher value.
The mark [9] stands for this setting: H69AR cells + 2 uM doxorubicin, measured here: viability with 2 uM doxorubicin, stronger effect = lower value.
Where [10] appears, read: H69AR cells, compound alone cytotoxicity.

Active and inactive are the calls of the source. Unless noted, no stated cut-off is given here; in the data, active means inhibition above about 30%; inactive means the rest.

By viability is commonly meant a read-out of living cells in per cent, often relative to untreated cells. What is called inhibition is the drop in the measured response relative to a control, in per cent.

Chain of Receptor tyrosine-protein kinase erbB-2 (Homo sapiens) (P04626 whole entry, looked up): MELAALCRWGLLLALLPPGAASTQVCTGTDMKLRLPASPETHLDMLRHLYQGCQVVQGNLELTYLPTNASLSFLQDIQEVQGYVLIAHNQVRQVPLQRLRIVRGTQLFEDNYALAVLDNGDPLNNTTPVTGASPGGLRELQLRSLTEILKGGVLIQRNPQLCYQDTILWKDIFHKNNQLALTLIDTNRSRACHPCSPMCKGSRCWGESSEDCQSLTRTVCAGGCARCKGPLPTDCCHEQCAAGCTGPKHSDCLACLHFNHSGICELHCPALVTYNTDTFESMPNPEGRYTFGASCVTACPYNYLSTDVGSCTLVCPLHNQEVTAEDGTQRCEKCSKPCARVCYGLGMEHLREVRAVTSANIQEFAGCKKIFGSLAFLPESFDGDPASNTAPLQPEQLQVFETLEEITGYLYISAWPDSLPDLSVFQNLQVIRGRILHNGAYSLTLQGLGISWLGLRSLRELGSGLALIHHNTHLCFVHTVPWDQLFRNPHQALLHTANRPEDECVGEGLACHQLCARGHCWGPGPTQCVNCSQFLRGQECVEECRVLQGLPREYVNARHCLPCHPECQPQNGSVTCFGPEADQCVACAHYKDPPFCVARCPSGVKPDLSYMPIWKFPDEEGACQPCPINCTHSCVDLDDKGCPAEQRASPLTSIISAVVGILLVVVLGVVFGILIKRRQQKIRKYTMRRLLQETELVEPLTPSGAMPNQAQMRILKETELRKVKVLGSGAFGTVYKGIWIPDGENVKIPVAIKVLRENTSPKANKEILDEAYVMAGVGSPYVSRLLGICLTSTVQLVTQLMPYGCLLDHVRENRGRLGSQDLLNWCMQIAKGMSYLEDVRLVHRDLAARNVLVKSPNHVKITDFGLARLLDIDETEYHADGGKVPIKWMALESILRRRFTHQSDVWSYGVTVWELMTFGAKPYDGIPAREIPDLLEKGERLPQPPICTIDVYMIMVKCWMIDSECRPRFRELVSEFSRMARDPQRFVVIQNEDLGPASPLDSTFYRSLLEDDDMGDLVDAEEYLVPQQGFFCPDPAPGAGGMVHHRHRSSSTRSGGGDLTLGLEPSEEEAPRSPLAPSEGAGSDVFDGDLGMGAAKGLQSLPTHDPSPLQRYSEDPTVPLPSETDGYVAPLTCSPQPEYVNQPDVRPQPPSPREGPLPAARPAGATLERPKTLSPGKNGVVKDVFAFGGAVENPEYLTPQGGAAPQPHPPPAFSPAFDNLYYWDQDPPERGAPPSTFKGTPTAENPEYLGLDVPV

Regarding `O=C(CSc1nnnn1Cc1ccccc1)Nc1ccc2c(c1)OCO2`, the viability in assay [1] is 114%; in assay [3] it was 114% (inactive); in assay [4], 90.3% (inactive); in assay [5] it was 108% (inactive); in assay [6] (setting [9]) it was 89.5%; in assay [6] (setting [10]) it was 108%. Besides, the Her2 level in assay [2] was 108% (inactive). The differential viability (reversal) in assay [6] (H69AR cells + 2 uM doxorubicin) is 18.2% (inactive). The inhibition in assay [7] was -5.54% (inactive); in assay [8] it was -3.17% (inactive).
Take `O=C(C1CCN(S(=O)(=O)Cc2ccccc2)CC1)N1CCN(c2ncccn2)CC1`: the viability was 83% in assay [1]; 83% (inactive) in assay [3]; 115% (inactive) in assay [4]; 112% (inactive) in assay [5]; 90% in assay [6] (setting [9]); 112% in assay [6] (setting [10]). For the same compound, in assay [2], the Her2 level was 108% (inactive). In assay [6] (H69AR cells + 2 uM doxorubicin), the differential viability (reversal) is 22.3% (inactive). Further, the inhibition in assay [7] is -0.39% (inactive); in assay [8] it was -2.36% (inactive).
With `O=C1CCCC2=C1C1(CCCC1)N=C(Nc1nc3ccccc3s1)N2`, the viability in assay [1] is 99.5%; in assay [3], 99.5% (inactive); in assay [4], 62.8% (inactive); in assay [5] it was 79.5% (inactive); in assay [6] (setting [9]) it was 68.2%; in assay [6] (setting [10]), 79.5%. Moreover, the Her2 level in assay [2] is 80% (inactive). Also, the differential viability (reversal) in assay [6] (H69AR cells + 2 uM doxorubicin) was 11.3% (inactive). Besides, the inhibition is -4.21% (inactive) in assay [7] and -2.33% (inactive) in assay [8].
As for `Cc1cc(C(=O)CSc2nc3ccccc3[nH]2)c(C)n1C`, the viability is 100% in assay [1]; 100% (inactive) in assay [3]; 120% (inactive) in assay [4]; 94.4% (inactive) in assay [5]; 81.6% in assay [6] (setting [9]); 94.4% in assay [6] (setting [10]). Besides, the Her2 level in assay [2] is 86% (inactive). For the same compound, in assay [6] (H69AR cells + 2 uM doxorubicin), the differential viability (reversal) is 12.8% (inactive). The inhibition was -4.93% (inactive) in assay [7] and -8.36% (inactive) in assay [8].
Take `COc1cccc(C(=O)NCc2nnc(SCC(=O)Nc3nccs3)n2-c2ccccc2)c1`: the viability was 101% in assay [1]; 101% (inactive) in assay [3]; 92.9% (inactive) in assay [4]; 97.9% (inactive) in assay [5]; 101% in assay [6] (setting [9]); 97.9% in assay [6] (setting [10]). Moreover, the Her2 level in assay [2] is 108% (inactive). Besides, the differential viability (reversal) in assay [6] (H69AR cells + 2 uM doxorubicin) is -3.27% (inactive). Also, the inhibition in assay [7] is -2.18% (inactive); in assay [8], 1.17% (inactive).
Consider `COCn1c(COc2ccccc2)nc2ccccc21`, for which the viability was 86.5% in assay [1]; 86.5% (inactive) in assay [3]; 107% (inactive) in assay [4]; 82.6% (inactive) in assay [5]; 84.8% in assay [6] (setting [9]); 82.6% in assay [6] (setting [10]). In assay [2], the Her2 level is 94% (inactive). In addition, the differential viability (reversal) in assay [6] (H69AR cells + 2 uM doxorubicin) was -2.19% (inactive). The results for the inhibition in assay [7] and in assay [8] were -9.32% (inactive) and -2.67% (inactive), respectively.
Regarding `CC1CCN(S(=O)(=O)c2cn(CC(=O)N3CCN(C)CC3)c(=O)c3ccccc23)CC1`, the viability in assay [1] is 122%; in assay [3] it was 122% (inactive); in assay [4] it was 104% (inactive); in assay [5], 97.4% (inactive); in assay [6] (setting [9]), 97%; in assay [6] (setting [10]), 97.4%. The Her2 level in assay [2] was 97% (inactive). Also, the differential viability (reversal) in assay [6] (H69AR cells + 2 uM doxorubicin) was 0.39% (inactive). In addition, the results for the inhibition in assay [7] and in assay [8] were -1.69% (inactive) and -7.46% (inactive), respectively.
Regarding `CCCCP(=O)(CCCC)Cc1ccccc1O`, the viability in assay [1] was 99.5%; in assay [3] it was 99.5% (inactive); in assay [4], 103% (inactive); in assay [5], 97.1% (inactive); in assay [6] (setting [9]) it was 89.8%; in assay [6] (setting [10]) it was 97.1%. Also, in assay [2], the Her2 level was 104% (inactive). The differential viability (reversal) in assay [6] (H69AR cells + 2 uM doxorubicin) was 7.29% (inactive). The inhibition in assay [7] was -5.32% (inactive); in assay [8], -6.07% (inactive).
As for `Cc1nc(NCCNC(=O)c2ccco2)c2c(C)c(C)sc2n1`, the viability in assay [1] is 87.5%; in assay [3], 87.5% (inactive); in assay [4] it was 97.9% (inactive); in assay [5] it was 86.5% (inactive); in assay [6] (setting [9]) it was 84.3%; in assay [6] (setting [10]), 86.5%. Further, the Her2 level in assay [2] is 81% (inactive). Besides, in assay [6] (H69AR cells + 2 uM doxorubicin), the differential viability (reversal) is 2.2% (inactive). Besides, the inhibition is -4.08% (inactive) in assay [7] and 0.91% (inactive) in assay [8].
As for `CC(C)(C)NC(=O)Cn1nnnc1-c1nonc1N`, the viability in assay [1] was 93%; in assay [3], 93% (inactive); in assay [4], 109% (inactive); in assay [5], 105% (inactive); in assay [6] (setting [9]) it was 91.3%; in assay [6] (setting [10]), 105%. Also, the Her2 level in assay [2] is 94.5% (inactive). Besides, the differential viability (reversal) in assay [6] (H69AR cells + 2 uM doxorubicin) was 13.3% (inactive). In addition, the inhibition in assay [7] was -6.53% (inactive); in assay [8], 5.25% (inactive).
Take `O=C(c1cnn2c(C(F)(F)F)cc(-c3ccco3)nc12)N1CCc2ccccc2C1`: the viability in assay [1] is 76%; in assay [3], 76% (inactive); in assay [4] it was 69.9% (inactive); in assay [5] it was 89.6% (inactive); in assay [6] (setting [9]), 85.7%; in assay [6] (setting [10]), 89.6%. In addition, the Her2 level in assay [2] was 112% (inactive). Moreover, in assay [6] (H69AR cells + 2 uM doxorubicin), the differential viability (reversal) is 3.92% (inactive). Besides, the inhibition in assay [7] is -1.33% (inactive); in assay [8] it was -9.37% (inactive).
On to `Cc1cc(Oc2ccccc2)nc(-c2ccccc2)n1`, for which the viability in assay [1] is 100%; in assay [3] it was 100% (inactive); in assay [4], 92.7% (inactive); in assay [5], 99.1% (inactive); in assay [6] (setting [9]), 91.2%; in assay [6] (setting [10]) it was 99.1%. For the same compound, the Her2 level in assay [2] is 112% (inactive). The differential viability (reversal) in assay [6] (H69AR cells + 2 uM doxorubicin) was 7.91% (inactive). In addition, the inhibition is -1.17% (inactive) in assay [7] and -5.25% (inactive) in assay [8].
For `CC1CC(C)CN(CCCNC(=O)COc2cc(=O)n(C)c3ccccc23)C1` (stereo not given), the viability in assay [1] is 90%; in assay [3] it was 90% (inactive); in assay [4], 85.3% (inactive); in assay [5], 90.7% (inactive); in assay [6] (setting [9]), 74.2%; in assay [6] (setting [10]), 90.7%. In assay [2], the Her2 level is 88% (inactive). For the same compound, the differential viability (reversal) in assay [6] (H69AR cells + 2 uM doxorubicin) was 16.5% (inactive). Also, the inhibition was -3.73% (inactive) in assay [7] and -4.59% (inactive) in assay [8].
Take `Cc1ccc(S(=O)(=O)N2CCOCC(=O)NCCOCCNC(=O)COCC2)cc1`: the viability in assay [1] is 93.5%; in assay [3] it was 93.5% (inactive); in assay [4], 95.4% (inactive); in assay [5] it was 106% (inactive); in assay [6] (setting [9]) it was 96.9%; in assay [6] (setting [10]), 106%. Also, in assay [2], the Her2 level is 102% (inactive). Further, in assay [6] (H69AR cells + 2 uM doxorubicin), the differential viability (reversal) is 8.95% (inactive). For the same compound, the inhibition in assay [7] is -4.13% (inactive); in assay [8], -4.26% (inactive).
Consider `CCOc1cc(NC(=O)c2ccco2)c(OCC)cc1NC(=O)CCC(=O)NCc1cccnc1`, for which the viability was 95.5% in assay [1]; 95.5% (inactive) in assay [3]; 88.1% (inactive) in assay [4]; 86.1% (inactive) in assay [5]; 90.8% in assay [6] (setting [9]); 86.1% in assay [6] (setting [10]). For the same compound, the Her2 level in assay [2] is 100% (inactive). In assay [6] (H69AR cells + 2 uM doxorubicin), the differential viability (reversal) was -4.71% (inactive). Also, the results for the inhibition in assay [7] and in assay [8] were -1.43% (inactive) and -4.17% (inactive), respectively.
